Assay results collected from several papers.
Cell line: U-251
Read-out: cell growth or viability

The IC50 of `COc1nc(OCc2cccc(-c3ccccc3)c2C)ccc1CNCCNC(C)=O` is reported as 4300 nM (MTT).
With `COc1ccc(-c2ccc(-c3ccc(C(=N)N)nc3)s2)cc1` the GI50 was 1810 nM (SRB).
`COc1cccc(Oc2ccccc2NC(=O)CNC(=O)c2cccc3ccccc23)c1` gave a GI50 of 240 nM (SRB; 48 h).
`COc1ccc(C(=O)/C=C/c2cccc(Br)c2)cc1S(N)(=O)=O` has an inhibition of 198% (SRB; 10 µM).
With `COc1cc(-c2ccc(-c3ccc(C(=N)N)nc3)s2)cc(OC)c1OC` the GI50 was 1740 nM (SRB).
For `CC(=O)O[C@H]1C(=O)[C@@]2(C)[C@H]([C@H](OC(=O)c3ccccc3)[C@]3(O)C[C@H](OC(=O)[C@H](O)[C@@H](NC(=O)c4ccccc4)c4ccccc4)C(C)=C1C3(C)C)[C@]1(OC(C)=O)CO[C@@H]1C[C@@H]2O`, the IC50 was 0.5 µg/mL.
`Cc1cc(NC(=O)c2cccc3cc(-c4cccc5[nH]nc(N)c45)ccc23)ccc1F` gave an IC50 of over 20000 nM (CCK-8; 72 h).
`COc1ccc(C(=O)/C=C/c2cccnc2)cc1S(N)(=O)=O` has an inhibition of 89% (SRB; 10 µM).
With `O=C1Nc2ccccc2C1=NNc1nnc2n1N=C(c1ccccc1)CS2` the inhibition was 50% (SRB; 10 µM).
